Reference: ChEMBL document CHEMBL4715843, “NO-releasing STAT3 inhibitors suppress BRAF-mutant melanoma growth” (Eur J Med Chem, 2020)
pIC50: −log10 of the molar value. Activity calls are given as the source filed them. The rule behind the calls is not given here.

Assays:
[1] = Antiproliferative activity against human SB-590885-sensitive 451Lu cells assessed as reduction in cell viability measured after 48 hrs by MTS assay; type: functional
Method in brief: (§1)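 Melanoma lines were grown in RPMI-1640 with Glutamax at 37 °C and 5% CO2. The resistant 451 Lu-R and MEL 1617-R sublines were maintained with 1 µM PLX4720. Cells were incubated with vehicle or inhibitor over a dose range, and viability was read by MTS assay in triplicate.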

[2] = Antiproliferative activity against human SB-590885-resistant 451Lu cells assessed as reduction in cell viability measured after 48 hrs by MTS assay; type: functional; method in brief: as §1
[3] = Antiproliferative activity against human SB-590885-sensitive MEL1617 cells assessed as reduction in cell viability measured after 48 hrs by MTS assay; type: functional, cell-based; settings: MEL1617, 48 h; method in brief: as §1
[4] = Antiproliferative activity against human SB-590885-resistant MEL1617 cells assessed as reduction in cell viability measured after 48 hrs by MTS assay; type: functional, cell-based; method in brief: as §1
[5] = Drug metabolism in pH 7.4 phosphate buffer assessed as nitric oxide release at 100 uM measured after 2 hrs by Griess reagent based colorimetric method
Method in brief: (§2)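 Compound at 100 µM was held at room temperature in pH 7.4 phosphate buffer with 5 mM DTT and 2% DMSO for 2 or 48 h. Griess reagent was added, and after 30 min absorbance was read at 548 nm. NO release (mol NO/mol compound) was derived from a sodium nitrite calibration curve.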

[6] = Drug metabolism in pH 7.4 phosphate buffer assessed as nitric oxide release at 100 uM measured after 48 hrs by Griess reagent based colorimetric method; method in brief: as §2
[7] = target: T1, Signal transducer and activator of transcription 3 (Homo sapiens, UniProt P40763); assay: Inhibition of STAT3 phosphorylation at Y705 residue in human SB-590885-resistant 451Lu cells measured after 12 hrs by Western blot analysis; settings: dose 10-25 µM
Method in brief: (§3)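 451 Lu and MEL 1617 pairs, sensitive and resistant; resistant lines maintained in RPMI with 1 µM PLX4720. Treated with 10 and 25 µM for 12 h versus DMSO. Lysates (60 µg protein, 10% SDS-PAGE) immunoblotted for Ser727- and Tyr705-phospho-STAT3, total STAT3, total PAX3, with actin.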

[8] = target: T1, Signal transducer and activator of transcription 3; assay: Inhibition of STAT3 phosphorylation at S727 residue in human SB-590885-resistant 451Lu cells measured after 12 hrs by Western blot analysis; settings: dose 10-25 µM; method in brief: as §3
[9] = target: T1, Signal transducer and activator of transcription 3; assay: Inhibition of STAT3 phosphorylation at Y705 residue in human SB-590885-sensitive 451Lu cells measured after 12 hrs by Western blot analysis; settings: dose 10-25 µM; method in brief: as §3
[10] = target: T1, Signal transducer and activator of transcription 3; assay: Inhibition of STAT3 phosphorylation at S727 residue in human SB-590885-sensitive 451Lu cells measured after 12 hrs by Western blot analysis; settings: dose 10-25 µM; method in brief: as §3
[11] = target: T1, Signal transducer and activator of transcription 3; assay: Inhibition of STAT3 in human SB-590885-sensitive 451Lu cells assessed as reduction in PAX3 expression measured after 12 hrs by Western blot analysis; settings: dose 10-25 µM; method in brief: as §3
[12] = target: T1, Signal transducer and activator of transcription 3; assay: Inhibition of STAT3 in human SB-590885-resistant 451Lu cells assessed as reduction in PAX3 expression measured after 12 hrs by Western blot analysis; settings: dose 10-25 µM; method in brief: as §3
[13] = target: T1, Signal transducer and activator of transcription 3; assay: Inhibition of STAT3 phosphorylation at Y705 residue in human SB-590885-resistant MEL1617 cells at 10 to 25 uM measured after 12 hrs by Western blot analysis; type: cell-based; settings: dose 10-25 µM; method in brief: as §3
[14] = target: T1, Signal transducer and activator of transcription 3; assay: Inhibition of STAT3 phosphorylation at S727 residue in human SB-590885-resistant MEL1617 cells at 10 to 25 uM measured after 12 hrs by Western blot analysis; type: cell-based; settings: dose 10-25 µM; method in brief: as §3
[15] = target: T1, Signal transducer and activator of transcription 3; assay: Inhibition of STAT3 phosphorylation at Y705 residue in human SB-590885-sensitive MEL1617 cells at 10 to 25 uM measured after 12 hrs by Western blot analysis; type: cell-based; settings: dose 10-25 µM; method in brief: as §3
[16] = target: T1, Signal transducer and activator of transcription 3; assay: Inhibition of STAT3 phosphorylation at S727 residue in human SB-590885-sensitive MEL1617 cells at 10 to 25 uM measured after 12 hrs by Western blot analysis; type: cell-based; settings: dose 10-25 µM; method in brief: as §3
[17] = target: T1, Signal transducer and activator of transcription 3; assay: Inhibition of STAT3 in human SB-590885-sensitive MEL1617 cells assessed as reduction in PAX3 expression at 10 to 25 uM measured after 12 hrs by Western blot analysis; type: cell-based; settings: dose 10-25 µM; method in brief: as §3
[18] = target: T1, Signal transducer and activator of transcription 3; assay: Inhibition of STAT3 in human SB-590885-resistant MEL1617 cells assessed as reduction in PAX3 expression at 10 to 25 uM measured after 12 hrs by Western blot analysis; type: cell-based; settings: dose 10-25 µM; method in brief: as §3
[19] = tested on: HFF; assay: Cytotoxicity against HFF assessed as inhibition of cell proliferation by MTS assay; type: cell-based, Homo sapiens
[20] = tested on: MCF-10A; assay: Cytotoxicity against human MCF-10A cells assessed as inhibition of cell proliferation by MTS assay; type: cell-based
[21] = tested on: A-375; assay: Cytotoxicity against human A-375 cells assessed as inhibition of cell proliferation measured after 48 hrs by MTS assay; type: functional, cell-based; settings: A-375, 48 h
Method in brief: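 Cells were exposed to a dose range of inhibitor for 48 h, and viability was read by MTS assay in triplicate. GI50 was taken as the concentration giving 50% growth inhibition, averaged from three independent experiments. A375 was cultured in RPMI-1640 with Glutamax. A549 and NCI-H157 were kept in RPMI-1640, and MIA PaCa-2 and U87-MG in DMEM.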

[22] = target: T1, Signal transducer and activator of transcription 3; assay: Displacement of FAM-labeled 5-GpYLPQTV-NH2 from recombinant GST-tagged STAT3 (unknown origin) preincubated for 30 mins followed by FAM-labeled 5-GpYLPQTV-NH2 addition and measured after 30 mins by fluorescence assay; settings: time 60.0 min
Method in brief: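 GST-STAT3 (2 µM) was bound to GST beads for 1 h at 4 °C in PBS with 0.1% β-mercaptoethanol, then washed. Bead slurry was incubated with compound dilutions (2.25% DMSO, duplicate) and FAM-GpYLPQTV-NH2 peptide. Resin was washed by vacuum filtration and fluorescence read at ex 485/em 535 nm. % displacement was set against the no-compound signal; two independent experiments.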

[23] = tested on: A-375; assay: Potentiation of compound II-induced cytotoxicity against human A375 cells assessed as compound II IC50 at 12.5 uM measured after 48 hrs by MTS assay (reference value: 16.2 +/- 1.6 uM); type: functional, cell-based; settings: A-375, 48 h
[24] = target: T1, Signal transducer and activator of transcription 3; assay: Inhibition of STAT3 in human SB-590885-sensitive 451Lu cells assessed as reduction in STAT3 transcriptional activity measured after 12 hrs by Dual-luciferase reporter gene assay
Method in brief: (§4)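 Cells co-transfected with inducible STAT3-responsive firefly luciferase and constitutive Renilla luciferase constructs (40:1) using Lipofectamine 3000. After 48 h, dose series in DMSO vehicle applied for 12 h, followed by dual-luciferase readout. Firefly signal normalized to Renilla and compared with untreated cells. Run in triplicate; IC50 taken from dose–response curves.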

[25] = target: T1, Signal transducer and activator of transcription 3; assay: Inhibition of STAT3 in human SB-590885-resistant 451Lu cells assessed as reduction in STAT3 transcriptional activity measured after 12 hrs by Dual-luciferase reporter gene assay; method in brief: as §4
[26] = target: T1, Signal transducer and activator of transcription 3; assay: Inhibition of STAT3 in human SB-590885-sensitive MEL1617 cells assessed as reduction in STAT3 transcriptional activity measured after 12 hrs by Dual-luciferase reporter gene assay; type: cell-based; method in brief: as §4
[27] = target: T1, Signal transducer and activator of transcription 3; assay: Inhibition of STAT3 in human SB-590885-resistant MEL1617 cells assessed as reduction in STAT3 transcriptional activity measured after 12 hrs by Dual-luciferase reporter gene assay; type: cell-based; method in brief: as §4
[28] = tested on: MOLT-4; assay: Anticancer activity against human MOLT-4 cells assessed as cell growth inhibition at 10 uM measured after 48 hrs by SRB assay relative to control; type: functional; settings: read-out: GI
Method in brief: (§5)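 NCI 60-cell-line screen. Cells in RPMI with 5% FBS were plated at 5,000–40,000 cells/well by doubling time and preincubated 24 h at 37 °C. Compound was added at a single 10 µM for 48 h, then cells were fixed with cold TCA (10% final) and stained with 0.4% SRB. Absorbance at 515 nm gave percent growth versus untreated control and time-zero cells.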

[29] = tested on: CCRF-CEM; assay: Anticancer activity against human CCRF-CEM cells assessed as cell growth inhibition at 10 uM measured after 48 hrs by SRB assay relative to control; type: functional; settings: read-out: GI; method in brief: as §5
[30] = tested on: T47D; assay: Anticancer activity against human T47D cells assessed as cell growth inhibition at 10 uM measured after 48 hrs by SRB assay relative to control; type: functional; settings: read-out: GI; method in brief: as §5
[31] = tested on: HL-60(TB); assay: Anticancer activity against human HL-60(TB) cells assessed as cell growth inhibition at 10 uM measured after 48 hrs by SRB assay relative to control; type: functional; settings: read-out: GI
Method in brief: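 NCI 60-cell-line screen, single dose 10 µM, DMSO stock diluted in complete medium with gentamicin. Cells in RPMI with 5% FBS, plated at density set by doubling time, preincubated 24 h, then exposed 48 h at 37 °C, 5% CO2. TCA fixation, SRB staining, absorbance at 515 nm. Percent growth taken relative to untreated control and time-zero cell number.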

[32] = tested on: K562; assay: Anticancer activity against human K562 cells assessed as cell growth inhibition at 10 uM measured after 48 hrs by SRB assay relative to control; type: functional; settings: read-out: GI; method in brief: as §5
[33] = tested on: RPMI-8226; assay: Anticancer activity against human RPMI-8226 cells assessed as cell growth inhibition at 10 uM measured after 48 hrs by SRB assay relative to control; type: functional; settings: read-out: GI; method in brief: as §5
[34] = tested on: A549; assay: Anticancer activity against human A549 cells assessed as cell growth inhibition at 10 uM measured after 48 hrs by SRB assay; type: functional, cell-based; method in brief: as §5
[35] = tested on: NCI-H522; assay: Anticancer activity against human NCI-H522 cells assessed as cell growth inhibition at 10 uM measured after 48 hrs by SRB assay; type: functional, cell-based; method in brief: as §5
[36] = tested on: COLO 205; assay: Anticancer activity against human COLO 205 cells assessed as cell growth inhibition at 10 uM measured after 48 hrs by SRB assay; type: functional, cell-based; method in brief: as §5

T1 sequence (P40763 whole entry): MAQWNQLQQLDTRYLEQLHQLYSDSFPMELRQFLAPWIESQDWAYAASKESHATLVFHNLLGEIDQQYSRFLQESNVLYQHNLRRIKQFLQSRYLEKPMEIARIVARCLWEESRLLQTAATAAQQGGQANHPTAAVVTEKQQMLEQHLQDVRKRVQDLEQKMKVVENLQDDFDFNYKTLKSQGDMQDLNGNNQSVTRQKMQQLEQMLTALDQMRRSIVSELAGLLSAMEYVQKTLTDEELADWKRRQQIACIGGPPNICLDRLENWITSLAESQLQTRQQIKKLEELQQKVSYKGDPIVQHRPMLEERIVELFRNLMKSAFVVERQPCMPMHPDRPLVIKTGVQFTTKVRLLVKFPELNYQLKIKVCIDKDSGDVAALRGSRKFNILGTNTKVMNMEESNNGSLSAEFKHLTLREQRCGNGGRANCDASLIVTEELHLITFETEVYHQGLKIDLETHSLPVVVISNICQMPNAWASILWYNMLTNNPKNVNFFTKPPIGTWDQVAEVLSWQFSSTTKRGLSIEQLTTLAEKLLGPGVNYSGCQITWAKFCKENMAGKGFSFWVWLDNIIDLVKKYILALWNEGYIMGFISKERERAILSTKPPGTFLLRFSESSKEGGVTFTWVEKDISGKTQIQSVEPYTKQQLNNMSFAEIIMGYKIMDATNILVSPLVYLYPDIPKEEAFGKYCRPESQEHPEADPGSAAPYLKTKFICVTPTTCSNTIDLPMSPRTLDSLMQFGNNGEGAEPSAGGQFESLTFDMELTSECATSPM

Structure (SMILES)	pIC50 [1]	pIC50 [3]	Drug metabolism [5]	Drug metabolism [6]	inhibition [7]	inhibition [8]	inhibition [9]	inhibition [10]	inhibition [11]	inhibition [12]	inhibition [13]	inhibition [14]	inhibition [15]	inhibition [16]	inhibition [17]	inhibition [18]	pIC50 [21]	further results
CCCS(=O)(=O)Nc1ccc(F)c(C(=O)c2c[nH]c3ncc(Cl)cc23)c1F [PLX-4720]	7.21	7.08	–	–	–	–	–	–	–	–	–	–	–	–	–	–	–	IC50 ([2]; 451lu): Not Active; IC50 ([4]; mel1617): Not Active
COc1ccc(-c2cc(-c3nnc(SCC(=O)Nc4ccc(/C(C)=N\O)cc4)n3-c3ccccc3)c3cc(OC)ccc3n2)cc1	–	–	15%	30%	inactive	inactive	inactive	inactive	inactive	inactive	inactive	inactive	inactive	inactive	inactive	inactive	–	–
COc1ccc2nc(-c3ccc(OC)c(OC)c3)cc(-c3nnc(SCC(=O)Nc4ccc(/C(C)=N\O)cc4)n3-c3ccccc3)c2c1	–	–	15%	30%	inactive	inactive	inactive	inactive	inactive	inactive	inactive	inactive	inactive	inactive	inactive	inactive	–	–
O=C(Nc1nnc(-c2ccco2)o1)c1cc(-c2ccccc2)nc2ccccc12	–	–	–	–	–	–	–	–	–	–	–	–	–	–	–	–	4.79	pIC50 ([19]; Homo sapiens, HFF, read-out: IC50): 4.14; pIC50 ([20]; Homo sapiens, MCF-10A, read-out: IC50): 4.48
COc1ccc2nc(-c3ccc(Cl)cc3)cc(-c3nnc(SCC(=O)Nc4ccc(/C(C)=N\O)cc4)n3-c3ccccc3)c2c1	< 4.30	< 4.30	15%	30%	inactive	inactive	inactive	inactive	inactive	inactive	inactive	inactive	inactive	inactive	inactive	inactive	< 4.00	IC50 ([19]; hff): Not Active; IC50 ([20]; mcf-10a): Not Active; inhibition [22]: inactive; pIC50 [23]: 5.17; pIC50 [24]: 4.27; pIC50 [25]: 4.39; pIC50 [26]: 4.12; pIC50 [27]: 4.45; pIC50 ([2]; Homo sapiens, 451Lu, 48 h, read-out: IC50): < 4.30; pIC50 ([4]; Homo sapiens, MEL1617, 48 h, read-out: IC50): < 4.30
C=CCn1c(SCC(=O)Nc2ccc(/C(C)=N\O)cc2)nnc1-c1cc(-c2ccc(OC)cc2)nc2ccccc12	–	–	–	–	–	–	–	–	–	–	–	–	–	–	–	–	–	inhibition of growth at 10 µM [28]: 81%; inhibition of growth at 10 µM [29]: 81%; inhibition of growth at 10 µM [30]: 100%; inhibition of growth at 10 µM [31]: 100%; inhibition of growth at 10 µM [32]: 81%; inhibition of growth at 10 µM [33]: 81%; growth inhibition (GI) [34]: Active; growth inhibition (GI) [35]: Active; growth inhibition (GI) [36]: Active
